Reference: ChEMBL document CHEMBL1130327, “Synthesis and antimalarial effects of phenothiazine inhibitors of a Plasmodium falciparum cysteine protease” (J Med Chem, 1997)
pIC50: −log10 of the molar value.

Tests used:
MDCK = assay: Compound was tested for inhibition of MDCK cell metabolism using MTT assay method.; format: functional, cell-based; conditions: Canis lupus familiaris
Outline: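 MDCK cells cultured overnight in phenol red-free RPMI with 1–100 μM compound (100× DMSO stocks); medium then replaced with MTT (1 mg/mL) for 2 h. Supernatant removed, ethanol added, absorbance read at 560 nm. Compared with cells given 1% DMSO overnight.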

Falcipain 2 = target: T1, Falcipain 2 (Plasmodium falciparum, UniProt Q9N6S8); assay: Inhibition of falcipain activity; format: functional
T1 sequence (Q9N6S8 whole entry): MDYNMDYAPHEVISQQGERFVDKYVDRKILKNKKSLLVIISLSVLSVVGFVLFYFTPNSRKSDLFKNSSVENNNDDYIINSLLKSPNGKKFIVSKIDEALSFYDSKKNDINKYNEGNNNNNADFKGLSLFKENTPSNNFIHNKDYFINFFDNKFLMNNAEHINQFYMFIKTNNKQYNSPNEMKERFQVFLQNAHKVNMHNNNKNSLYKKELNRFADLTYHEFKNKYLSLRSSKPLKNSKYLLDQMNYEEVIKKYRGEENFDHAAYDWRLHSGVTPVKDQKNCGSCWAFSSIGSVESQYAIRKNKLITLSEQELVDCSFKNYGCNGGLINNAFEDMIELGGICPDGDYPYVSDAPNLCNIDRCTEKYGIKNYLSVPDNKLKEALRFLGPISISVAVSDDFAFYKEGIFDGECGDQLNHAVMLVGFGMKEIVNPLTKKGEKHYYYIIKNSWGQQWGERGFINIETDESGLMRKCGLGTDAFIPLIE
Outline: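 Soluble parasite extract containing falcipain (30 nM) preincubated 30 min at room temperature with compound (100× DMSO stocks) and 10 mM DTT in 0.1 M sodium acetate, pH 5.5. Z-Phe-Arg-AMC then added to 50 μM final. Fluorescence (ex 380, em 460 nm) followed continuously for 30 min. Rates compared with DMSO controls. Multiple concentrations tested in duplicate or triplicate; IC50 extrapolated from % control activity curves.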

Hemozoin [1] = assay: Inhibition of hemoglobin degradation as percentage of organisms with dark swollen food vacuoles; format: functional; design: scale not given: the % may be the effect or the level left; conditions: Plasmodium falciparum
Plasmodium falciparum [2] = assay: Inhibition of parasitaemia in [3H]hypoxanthine incorporation assay; format: functional, organism-based
Outline: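 Ring-stage P. falciparum Itg2 cultures (300 μL) given compound from 100× DMSO stocks for 24 h. [3H]hypoxanthine then added (0.0144 μg, 1.2 μCi per well) for a further 18 h. Cells harvested onto glass-fiber filters and counted by scintillation. Uptake compared with 1% DMSO controls; IC50 extrapolated from % control curves.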

Plasmodium falciparum [3] = assay: Inhibition of parasitaemia in ring-form development assay; format: functional, organism-based
Outline: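 Ring-stage Itg2 cultures (2 mL) incubated with compound from 100× DMSO stocks. Medium changed at 24 h with inhibitor maintained. At 48 h, new ring forms per 1000 erythrocytes counted on Giemsa-stained smears and compared with 1% DMSO controls.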

Hemozoin [4] = assay: Inhibition of hemoglobin degradation as percentage of organisms with dark swollen food vacuoles; 50-90%; format: functional; design: scale not given: the % may be the effect or the level left; conditions: Plasmodium falciparum
Hemozoin [5] = assay: Inhibition of hemoglobin degradation as percentage of organisms with dark swollen food vacuoles; 10-50%; format: functional; design: scale not given: the % may be the effect or the level left; conditions: Plasmodium falciparum
Hemozoin [6] = assay: Inhibition of hemoglobin degradation as percentage of organisms with dark swollen food vacuoles; 0-10%; format: functional; design: scale not given: the % may be the effect or the level left; conditions: Plasmodium falciparum

Structure (SMILES) | pIC50 (Falcipain 2) | pIC50 (Plasmodium falciparum [2]) | pIC50 (Plasmodium falciparum [3]) | further results
COc1ccc(C2CC3=Nc4ccc(Cl)cc4S(=O)(=O)C3=C(O)C2)cc1OC (stereo not drawn) | 4.30 |  |  | 
O=S1(=O)C2=C(O)CC(c3ccc(Cl)cc3Cl)CC2=Nc2ccc(Cl)cc21 (stereo not drawn) | 4.52 |  |  | 
COc1cccc(C2CC3=Nc4ccc(F)cc4S(=O)(=O)C3=C(O)C2)c1 (stereo not drawn) | 5.30 | 5.52 | 5.52 | Activity (Hemozoin [4]): 90%; pIC50 (MDCK): < 4.00
OC1=C2Sc3cc(Cl)ccc3N=C2CCC1 | 4.40 |  |  | 
COc1ccc(C2CC3=Nc4ccc(F)cc4S(=O)(=O)C3=C(O)C2)cc1OC (stereo not drawn) | 5.30 | 5.52 | 6.00 | Activity (Hemozoin [5]): 50%
O=S1(=O)C2=C(O)CC(c3ccc(Cl)cc3)CC2=Nc2ccc(F)cc21 (stereo not drawn) | 5.30 | 5.40 | 5.22 | Activity (Hemozoin [5]): 50%
CC1(C)CC2=Nc3ccc(F)cc3SC2=C(O)C1 | 4.22 |  |  | 
O=S1(=O)C2=C(O)CC(c3ccc(Cl)cc3)CC2=Nc2ccc(Cl)cc21 (stereo not drawn) | 5.40 | 5.10 | 5.40 | Activity (Hemozoin [5]): 50%
OC1=C2Sc3cc(Cl)ccc3N=C2CC(c2ccc(Cl)cc2)C1 (stereo not drawn) | 5.40 | 5.22 | 5.52 | Activity (Hemozoin [6]): < 10%; pIC50 (MDCK): 5.00
CC1(C)CC2=Nc3ccc(Cl)cc3SC2=C(O)C1 | 4.52 |  |  | 
CC1(C)CC2=Nc3ccc(Cl)cc3S(=O)(=O)C2=C(O)C1 | 5.30 | 4.22 | 4.70 | pIC50 (MDCK): < 4.00; Activity (Hemozoin [1]): > 90%
COc1ccc(C2CC3=Nc4ccc(Cl)cc4S(=O)(=O)C3=C(O)C2)cc1 (stereo not drawn) | 4.52 |  |  | 
CC1(C)CC2=Nc3ccc(F)cc3S(=O)(=O)C2=C(O)C1 | 5.30 | 4.00 | 4.52 | pIC50 (MDCK): < 4.00; Activity (Hemozoin [1]): > 90%
OC1=C2Sc3cc(Cl)ccc3N=C2CC(c2ccccc2)C1 (stereo not drawn) | 5.00 |  |  | 
O=S1(=O)C2=C(O)CC(c3ccccc3)CC2=Nc2ccc(Cl)cc21 (stereo not drawn) | 5.40 | 5.30 | 5.30 | Activity (Hemozoin [4]): 90%

Now from value to compound, other results behind:

pIC50 (Falcipain 2) | pIC50 (Plasmodium falciparum [2]) | pIC50 (Plasmodium falciparum [3]) | Structure (SMILES) | further results
5.40 | 5.70 | 5.70 | COc1cccc(C2CC3=Nc4ccc(Cl)cc4S(=O)(=O)C3=C(O)C2)c1OC (stereo not drawn) | pIC50 (MDCK): < 4.00; Activity (Hemozoin [1]): > 90%
4.70 |  |  | COc1ccc(C2CC3=Nc4ccc(F)cc4SC3=C(O)C2)cc1OC (stereo not drawn) | 
5.00 |  |  | COc1ccc(C2CC3=Nc4ccc(Cl)cc4SC3=C(O)C2)cc1 (stereo not drawn) | 
4.70 |  |  | OC1=C2Sc3cc(F)ccc3N=C2CC(c2ccccc2)C1 (stereo not drawn) | 
4.70 |  |  | COc1cccc(C2CC3=Nc4ccc(F)cc4SC3=C(O)C2)c1 (stereo not drawn) | 
5.00 |  |  | OC1=C2Sc3cc(Cl)ccc3N=C2CC(c2ccc(Cl)cc2Cl)C1 (stereo not drawn) | 
5.00 |  |  | COc1cccc(C2CC3=Nc4ccc(Cl)cc4SC3=C(O)C2)c1OC (stereo not drawn) | 
5.00 |  |  | OC1=C2Sc3cc(F)ccc3N=C2CC(c2ccc(Cl)cc2Cl)C1 (stereo not drawn) | 
4.70 |  |  | COc1cccc(C2CC3=Nc4ccc(Cl)cc4SC3=C(O)C2)c1 (stereo not drawn) | 
5.30 | 5.40 | 5.52 | OC1=C2Sc3cc(F)ccc3N=C2CC(c2ccc(Cl)cc2)C1 (stereo not drawn) | Activity (Hemozoin [4]): 90%; pIC50 (MDCK): < 4.00
4.52 |  |  | COc1ccc(C2CC3=Nc4ccc(Cl)cc4SC3=C(O)C2)cc1OC (stereo not drawn) | 
4.70 |  |  | COc1cccc(C2CC3=Nc4ccc(F)cc4SC3=C(O)C2)c1OC (stereo not drawn) | 
